DNA FID counter: fluorescent intercalator displacement, NS3 helicase counter-screen. DNA fluorescent intercalator displacement, fluorescence. inhibition, % at 7.9 µM. 290,000 tested, 0.17% active; in the data active = inhibition above about 37%;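 also: higher means more ethidium bromide displaced from hairpin DNA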
MEKK3 PB1 HTS: raises or lowers MEK5 binding to the human MEKK3 PB1 domain. 290,000 tested, 1.4% active. Q99759. bead-based flow cytometry, Alexa488-MEK5 binding to MEKK3; actives lie on both sides; 0 = blocked by unlabeled MEK5, 100 = vehicle. binding response (% of control), % at 10 µM;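 active = binding response more than 3 SD above or below the average of its plate-row segment, actives on both sides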;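 also: Alexa488 bead fluorescence after subtracting the streptavidin-only scavenger bead signal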
MEKK2mut PB1 HTS: signal of MEK5 binding to mutant human MEKK2 PB1 domain; percent response, % at 10 µM; 290,000 tested, 0.35% active; AID 1530; bead flow cytometry, Alexa488-MEK5 binding to MEKK2 mutant; in the data active = percent response above about 24%, passing the limit was not always enough
MEKK2wt PB1 HTS: raises or lowers MEK5 binding to wildtype human MEKK2 PB1 domain. Q9Y2U5. bead flow cytometry, Alexa488-MEK5 binding to MEKK2 WT; actives lie on both sides. binding response (% of control), % at 10 µM. 290,000 tested, 1.1% active. AID 1531; in the data active = binding response below about 67% or above about 130%
NS3 helicase inh: HCV NS3 helicase inhibition. NS3 helicase DNA unwinding, Cy5 molecular beacon fluorescence. inhibition, % at 10.9 µM. 290,000 tested, 0.56% active;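 active = inhibition above the mean of all tested compounds plus 3 SD, set per campaign, cut at about 35% in these data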
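assay system = NS3 helicase fragment of HCV | buffer or medium = MOPS pH 6.5, MgCl2, DTT, Tween20, BSA | timing = 60 min unwinding reaction at 25 °C after ATP addition | signal = Cy5 beacon fluorescence read at start and 1 h | read-out basis = % inhibition of unwinding | control set = low DMSO, high thioflavine S at 110 µM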
T cruzi repl: T. cruzi replication inhibition; inhibition, % (test concentration not listed); 300,000 tested, 1.4% active; T. cruzi beta-gal in NIH3T3, luminescence, 90 h;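 active = mean inhibition across valid replicates above about 55%, limit read from the data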;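 also: signal also drops with host cell toxicity which is not excluded here; higher percent means less beta-gal luminescence so fewer parasites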
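Read-out: Parasite load inhibition, % | Test system: Mouse NIH/3T3 fibroblasts infected with β-gal-expressing T. cruzi Tulahuen C4 | Amount: 5,000 cells/well | Medium: DMEM, 2% fetal bovine serum | Signal: GalScreen β-gal luminescence, detergent lysis, 60 min | Timing: 3 h attach, ≥90 h co-culture | Also added: Tulahuen C4 trypomastigotes, 5000/well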
MEKK2wt confirm: raises or lowers MEK5 binding to wildtype human MEKK2, retest; shares compounds with MEKK3 PB1 HTS; bead flow cytometry, Alexa488-MEK5 binding to MEKK2 WT; actives lie on both sides; binding response (% of control), % at 10 µM; 5,900 tested, 2.4% active; AID 1892; in the data active = binding response below about 16% or above about 210%; inactive = in between
MEKK2mut confirm: signal of MEK5 binding to mutant human MEKK2, retest. shares compounds with MEKK3 PB1 HTS. 5,900 tested, 2% active. percent response, % at 10 µM. bead flow cytometry, Alexa488-MEK5 binding to MEKK2 mutant. AID 1893; in the data active = percent response mostly above about 71%, no sharp cut-off; inactive = mostly below about 38%;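 also: higher means compound restores mutant binding toward wildtype level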
MEKK3-MEK5 inh: confirmation of inhibitors of MEK5 binding to human MEKK3. binding response (% of control), % at 10 µM. shares compounds with MEKK3 PB1 HTS. bead flow cytometry, Alexa488-MEK5 binding to MEKK3; hits give low values. 5,900 tested, 1.8% active;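 active = binding response below 72% of control, or above a set upper limit, though filed actives all read lower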;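 also: lower values mean stronger disruption of MEK5 binding to MEKK3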
Numbers stand for hits; . = inactive; / = no result shown; ! = a repeat was not active; [ ] = dose if it differs, or a comment. Hits are enriched below; roughly 4.1% of the tested compounds scored in any of these assays.

SMILES	DNA FID counter	MEKK3 PB1 HTS	MEKK2mut PB1 HTS	MEKK2wt PB1 HTS	NS3 helicase inh	T cruzi repl	MEKK2wt confirm	MEKK2mut confirm	MEKK3-MEK5 inh
COc1ccc(-n2cc(-c3ccccc3)[nH]c2=S)cc1	.	130.0	.	.	.	.	.	.	.
NC(=O)C[n+]1cccc2ccccc21	.	.	.	.	.	.	/	/	/
CCC(=O)N[C@@H]1CC(C(C)(C)NC(=O)CC)CC=C1C (stereo partly drawn)	.	2.0[inhibitor]	.	1.0[inhibitor]	.	.	.	.	.
N#CC1=C(N)Oc2cc(O)ccc2C1c1ccc(Br)s1 (stereo not drawn)	.	.	.	.	.	.	/	/	/
CCc1[nH]nc2c1C(Cc1ccccc1)C(C#N)=C(N)O2 (stereo not drawn)	.	.	.	.	.	.	/	/	/
CN(C)c1ccc(S(=O)(=O)N2CCCCC2)cc1NC(=O)COc1ccccc1F	.	.	.	.	.	.	/	/	/
Cc1ccc(C(=O)C[n+]2cccc3ccccc32)cc1	.	80[inhibitor]	.	.	.	59	.	.	.
CC[C@@H](C)[C@H](CN[C@H](CNC)C(C)C)NC[C@@H](C)c1ccc(CC(C)C)cc1	.	.	.	185	.	.	.	71	.
Cc1nc(NC(=O)CSc2nnc(Cn3nnc4ccccc43)n2C)sc1C	.	.	.	.	.	.	/	/	/
CCOC(=O)c1c(NC(=O)CSc2nc3ccccc3[nH]2)sc2c1CC(C)(C)NC2(C)C	/	/	/	/	/	.	/	/	/
O=C(CSc1nc2cc(S(=O)(=O)N3CCOCC3)ccc2o1)NC1CCCc2ccccc21 (stereo not drawn)	.	2.0[inhibitor]	.	3.0[inhibitor]	.	.	.	.	.
Cc1cc(C)cc(OCC(=O)Nc2ccc3c(c2)C(=O)c2ccccc2C3=O)c1	.	139	.	.	.	.	.	.	.
Cc1ccccc1C(=O)NC1CCN(CC(=O)NCc2ccccc2)CC1	.	.	.	.	.	.	/	/	/
Cc1ccc(N(CC(N)=O)C2SC(=O)N(C)C2=O)cc1 (stereo not drawn)	.	126	.	.	.	.	.	.	.
Cc1ccc(S(=O)(=O)NCCC(=O)NCCN2CCCCCC2)cc1	.	.	54	227	.	.	.	.	.
NC(N)=N/N=C/c1c(Cl)cccc1Cl	.	44.0![inhibitor]	.	.	.	.	.	.	.
Cc1c(C(=O)N2CCOCC2)sc(NC(=O)CCl)c1C#N	.	.	.	.	.	.	/	/	/
O=C(Nc1ccncc1)Nc1ccccc1Cl	.	.	.	.	.	.	/	/	/
CCSc1nnc(CNC(=O)C23CC4CC(CC(C4)C2)C3)n1C1CCCCC1	.	.	.	.	.	.	/	/	/
CCN1CCN(S(=O)(=O)c2ccc3ccccc3c2)CC1	.	50[inhibitor]	.	.	.	.	.	.	.
C#CCOCCOCCOCCNc1nc(N2CCN(C(=O)[C@H](Cc3cc4ccccc4[nH]3)n3cc([C@@H](N)CC(C)C)nn3)CC2)nc(N2CCN(C(=O)[C@H](Cc3cc4ccccc4[nH]3)n3cc([C@@H](N)CC(C)C)nn3)CC2)n1	63.9	.	112.0	258.0	.	.	289.0	132.0	.
COCCCNC(=S)NC1CC2CCCC(C1)N2Cc1cccs1 (stereo not drawn)	.	.	.	.	.	.	/	/	/
CN1CCc2nc(SCc3ccc(C(C)(C)C)cc3)c(C#N)cc2C1	.	.	.	142	.	57	.	.	.
CCOC(=O)C1CCN(C(=O)c2cc(S(=O)(=O)N3CCOCC3)c(Cl)cc2Cl)CC1	.	82.0[inhibitor]	.	.	.	.	.	.	.
COC(=O)Cn1c(N2CCCC2)nc2c1c(=O)n(C)c(=O)n2C	.	.	30.0	.	.	.	.	.	.
COc1ccc(C(=O)SC2=NCCS2)cc1	.	-2.0[inhibitor]	.	-11[inhibitor]	.	.	.	.	.
CCc1noc(C)c1C(=O)N1CCN(S(=O)(=O)c2c(C)c(C)cc(C)c2C)CC1	/	/	/	/	/	.	/	/	/
